WT yeast gro inh = growth inhibition of WT yeast, mitochondrial fusion screen; mitochondrial fusion phenotypic screen, WT strain; inhibition, % at 10 µM; 2.1% of 190,000 active; AID 1362; in the data active = inhibition above about 58%; tested in S. cerevisiae
NCF1 inh = inhibitors of human p47phox binding; AID 1274; p47phox/p22phox peptide binding, fluorescence polarization, 2 h; 0.53% of 220,000 active; inhibition, % at 24.7 µM;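 note: 0% = p47phox with labelled peptide and 100% = labelled peptide alone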
14-3-3 Bad inh = disrupts binding of bovine 14-3-3 zeta to phospho-Bad peptide; inhibition, % at 21.7 µM; TR-FRET 14-3-3zeta/Dy647-pBad peptide displacement, 1 h; 0.71% of 220,000 active;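 active = inhibition above about 70%, limit read from the data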;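 note: 0% = full 14-3-3 plus peptide FRET controls and 100% = background without 14-3-3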
EBV gp42 inh = inhibitors of Epstein-Barr virus glycoprotein 42; Q1HVG2; Fluorescence polarization binding assay, mP read-out; inhibition, % (tested at 21.74 µM); 0.42% of 220,000 active; in the data active = inhibition above about 50%
eIF4E 4G PPI = inhibitors of eIF4E and eIF4G interaction in translation initiation; P63073+Q04637; TR-FRET eIF4E-eIF4GI(517-606) binding, 2 h; inhibition, % at 21.7 µM; 0.37% of 220,000 active; AID 782;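 note: 0% = full FRET control wells and 100% = background wells lacking eIF4GI fragment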
RBBP9 inh = human RBBP9 hydrolase inhibition. 0.2% of 220,000 active. inhibition, % at 7.94 µM. AID 1515. O75884. recombinant RBBP9, FP-Rh probe fluorescence polarization;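 active = inhibition above the campaign mean of all tested compounds plus 3 SD, cut at about 14% in these data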;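 note: plate controls were DMSO wells with RBBP9 for no effect and wells lacking RBBP9 protein for full effect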
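Test system: recombinant human RBBP9. Quantity: 2.5 µM RBBP9 dispensing solution, before mixing. Detection: FP readout at 525/598 nm. Reagent: Serine-hydrolase probe FP-Rh, 375 nM pre-mixing. Measure: % inhibition. Control set: DMSO-treated enzyme wells and wells lacking RBBP9. Buffer or medium: Tris-NaCl-Pluronic buffer, pH 8.0. Times: preincubation 30 min plus labeling 45 min at 25 °C.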
* = called active by the depositor; x = no result given. Most compounds without a hit are left out; they make up all but 3.7% or so of the library.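 Rule for the calls, unless noted: active = inhibition above about 30% (limit read from the data); inactive = the rest.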

SMILES | WT yeast gro inh | NCF1 inh | 14-3-3 Bad inh | EBV gp42 inh | eIF4E 4G PPI | RBBP9 inh
CCOC(=O)CCNC(C)C1COc2ccccc2O1 (configuration not stated) | -2 | -24 | 76* | 5 | -2 | -6
O=Cc1ccc2oc3nc4n(c(=O)c3c(=O)c2c1)CCCS4 | 3 | -31 | 8 | 85* | 7 | -3
O=C1CN(CC(=O)Nc2cccc(Cl)c2Cl)c2ccccc2N1 | 10 | 37* | 4 | -9 | -6 | 4
CCCNC(=O)Cn1c(=O)/c(=C\c2ccc(-c3cccc([N+](=O)[O-])c3)o2)s/c1=C\C(=O)C(C)(C)C | 1 | -57 | -13 | 69* | -3 | -5
COC(=O)C(Nc1ccccc1Cl)(c1cc(C)c(O)c(C)c1)C(F)(F)F (configuration not stated) | 90* | -6 | -3 | 3 | 0 | -4
CCOC(=O)/C=C1/N(C)c2ccccc2C1(C)C | x | -3 | 3 | -8 | -9 | -3
Cc1ccc(-c2nnc(CCC(=O)NCc3csc(C)n3)o2)s1 | x | -2 | -5 | 0 | -7 | -4
CCCCC(c1nnnn1CC1CCCO1)N1CCN(c2ccccc2)CC1 (configuration not stated) | -1 | 0 | 7 | -17 | -2 | -10
COCCOn1c(SCCOC)nc2ccccc2c1=O | x | -2 | 24 | -17 | 8 | -7
COc1cc(CC(=O)NCC2COc3ccccc3O2)cc(OC)c1OC (configuration not stated) | -9 | 0 | -7 | 1 | 1 | -5
Cc1noc2ncnc(N3CCN(c4cccc(Cl)c4)CC3)c12 | 61* | 0 | -19 | -1 | 0 | -11
COc1ccccc1C(=O)Nc1nnc(-c2ccc(F)cc2)o1 | 9 | -1 | 0 | -11 | -7 | -9
NS(=O)(=O)c1ccc(CNC(=S)Nc2ccc(F)c(Cl)c2)cc1 | 8 | -7 | -21 | 2 | 0 | -5
N#C/C(=C\c1coc2ccc(O)cc2c1=O)C(=O)Nc1nc2ccccc2s1 | x | -87 | 43 | 47 | 21 | 3
Cc1cc(C)c2sc(N(CCCN(C)C)C(=O)CN3C(=O)c4ccccc4C3=O)nc2c1 | 38 | -34 | -3 | 2 | 1 | 3
COc1ccc2c(c1)nc(SCC(=O)c1cccs1)n2C | -11 | -4 | 71* | -4 | 10 | -7
O=C(O)CSCC(=O)N1CCN(S(=O)(=O)c2cc(Cl)cc(Cl)c2)CC1 | x | -8 | -1 | -10 | -4 | 7
COc1cc(C(=O)N[C@H](C(=O)Nc2nnc(C3CC3)s2)C(C)C)cc(OC)c1OC | x | -11 | 4 | -3 | 10 | -9
O=C(Nc1ccccn1)c1cc2cc([N+](=O)[O-])ccc2s1 | 1 | 11 | 47 | 10 | 5 | -9
CCN(C(=O)c1ccc(NC(C)=O)cc1)c1ccccc1 | 16 | 55* | 6 | -12 | -3 | 1
O=C(NC(=S)N1CCN(c2ccc(O)cc2)CC1)c1cccs1 | x | -4 | -10 | -16 | -1 | -5
COC(=O)c1ccc(NC(CC(C)C)C(=O)OC)c([N+](=O)[O-])c1 (configuration not stated) | 24 | 2 | 0 | -1 | -1 | 1
Nc1nc(-c2ccc(C(=O)O)cc2)cs1 | 1 | -1 | -6 | -5 | 1 | -9
Cc1ccc(-n2c(O)c(C=NCc3ccccn3)c3ccccc3c2=O)cc1C | -2 | -19 | -32 | -22 | -3 | -6
O=C1CN(C(=O)c2cccs2)c2ccccc2N1 | 10 | 4 | 53 | -17 | 47* | -7
CCOC(=O)N1CCC(N2CCN(S(=O)(=O)c3ccc4ccccc4c3)CC2)CC1 | 21 | 0 | 70* | -5 | -5 | 3
Cc1cc(C)c2sc(N(CCCN(C)C)C(=O)c3ccc(Br)s3)nc2c1 | 94* | 2 | -5 | 1 | 0 | -4
Cc1cc(C)c2nc(NNC(=O)c3cc(-c4cccs4)nc4ccccc34)sc2c1 | 64* | -20 | -7 | -33 | 2 | -4
COCC(C)NC(=S)NCCc1ccc(Cl)cc1Cl (configuration not stated) | 61* | -13 | 2 | -4 | -1 | 1
CCOC(=O)c1sc(NC(=O)CSc2n[nH]c(-c3ccc(Cl)cc3Cl)n2)c(C#N)c1C | 58* | -42 | 8 | -1 | -19 | 1

Source: PubChem (several laboratories)
